Laboratory results as given in ChEMBL document CHEMBL1138564, “Microwave-induced synthesis and anti-microbial activities of 7,10,11,12-tetrahydrobenzo[c]acridin-8(9H)-one derivatives” (2009).
Values after ≈ are worked out from the molar mass of the structure shown. Active and inactive are the calls of the source. No cut-off for these calls is given here.

Experiments:
Bacillus subtilis [1] = experiment: Antimicrobial activity against Bacillus subtilis NCIM 2063 at 1000 ug/disk after 24 hrs by disk diffusion method; format: functional; conditions: NCIM 2063, 24 h, read-out: DIZ
Summary of the method: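 Disc diffusion on Mueller–Hinton agar. 100 µl of bacterial suspension at 10⁸ CFU/ml is spread on the plate. Discs carry test compounds at two loadings, dissolved in DMSO; DMSO alone serves as negative control. Ofloxacin disc is the positive reference. Plates are incubated at 37 °C for 24 h, and the inhibition zone diameter is measured.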

Salmonella typhimurium [2] = experiment: Antimicrobial activity against Salmonella Typhimurium NCIM 2501 at 500 ug/disk after 24 hrs by disk diffusion method; format: functional; conditions: for diameter of the inhibition zone (DIZ): Salmonella enterica subsp. enterica serovar Typhimurium; for zone of inhibition at 500 µg/disc: Salmonella enterica, NCIM 2501, 24 h, read-out: DIZ
Summary of the method: (§1)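 Disc diffusion. 100 µl of bacterial suspension at 10⁸ CFU/ml was spread on Mueller–Hinton agar. Discs loaded with test compound dissolved in DMSO were placed on the lawn, with a DMSO-only disc as negative control. Plates were incubated at 37 °C for 24 h, and the inhibition zone diameter was measured.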

Staphylococcus [3] = experiment: Antimicrobial activity against Staphylococcus albus NCIM 2178 at 500 ug/disk after 24 hrs by disk diffusion method; format: functional; summary of the method: as §1
Aspergillus fumigatus [4] = experiment: Antimicrobial activity against Aspergillus fumigatus NCIM 902 at 500 ug/disk after 72 hrs by disk diffusion method; format: functional
Summary of the method: (§2)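 Disc diffusion on Sabouraud's dextrose agar. 100 µl of fungal suspension at 10⁶ CFU/ml is spread on the plate. Discs carry test compounds at two loadings in DMSO; DMSO alone is the negative control. Clotrimazole disc is the positive reference. Plates are incubated at 27 °C for 72 h, and the zone of inhibition diameter is measured.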

Aspergillus parasiticus = experiment: Antimicrobial activity against Aspergillus parasiticus NCIM 904 at 1000 ug/disk after 72 hrs by disk diffusion method; format: functional; conditions: NCIM 904, 72 h, read-out: DIZ; summary of the method: as §2
Lipomyces lipofer [5] = experiment: Antimicrobial activity against Lipomyces lipofer NCIM 3252 at 1000 ug/disk after 72 hrs by disk diffusion method; format: functional; conditions: for zone of inhibition at 1000 µg/disc: NCIM 3252, 72 h, read-out: DIZ; summary of the method: as §2
Rhodotorula mucilaginosa = experiment: Antimicrobial activity against Rhodotorula rubra NCIM 3174 after 72 hrs by serial dilution method; format: functional; conditions: NCIM 3174, 72 h
Summary of the method: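 MIC by broth dilution in Sabouraud's dextrose broth, run only on fungi found sensitive in the disc assay. Twofold serial dilutions were made in 1 ml broth per tube, covering 3.9 to 1000. Inoculated tubes were incubated at 27 °C for 72 h.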

Aspergillus fumigatus [6] = experiment: Antimicrobial activity against Aspergillus fumigatus NCIM 902 after 72 hrs by serial dilution method; format: functional; conditions: NCIM 902, 72 h
Summary of the method: (§3)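 MIC by broth dilution in Sabouraud's dextrose broth, only for fungi sensitive in disc diffusion. Two-fold serial dilutions of compounds are made in 1 ml broth per tube, range 3.9 to 1000. Inoculated tubes are incubated at 27 °C for 72 h.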

Klebsiella aerogenes = experiment: Antimicrobial activity against Klebsiella aerogenes NCIM 2239 after 24 hrs by serial dilution method; format: functional; conditions: NCIM 2239, 24 h
Summary of the method: (§4)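 Broth dilution MIC in nutrient broth, run only for organisms found sensitive in disc diffusion. Compounds are two-fold serially diluted in 1 ml sterile broth per tube, spanning 3.9 to 1000. Inoculated tubes are incubated at 37 °C for 24 h.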

Bacillus subtilis [7] = experiment: Antimicrobial activity against Bacillus subtilis NCIM 2063 after 24 hrs by serial dilution method; format: functional; conditions: NCIM 2063, 24 h; summary of the method: as §4
Aliivibrio fischeri = experiment: Antimicrobial activity against Vibrio fischeri NCIM 2154 after 24 hrs by serial dilution method; format: functional; conditions: NCIM 2154, 24 h
[8] = tested on: Rhodococcus corynebacterioides; experiment: Antimicrobial activity against Corynebacterium rubrum NCIM 2252 after 24 hrs by serial dilution method; format: functional; conditions: Rhodococcoides corynebacterioides, NCIM 2252, 24 h; summary of the method: as §4
Aspergillus niger [9] = experiment: Antimicrobial activity against Aspergillus niger NCIM 1196 at 500 ug/disk after 72 hrs by disk diffusion method
Aspergillus niger [10] = experiment: Antimicrobial activity against Aspergillus niger NCIM 1196 at 1000 ug/disk after 72 hrs by disk diffusion method
Aspergillus niger [11] = experiment: Antimicrobial activity against Aspergillus niger NCIM 902 at 500 ug/disk after 72 hrs by disk diffusion method; format: functional; conditions: NCIM 1196, 72 h, in the assay text read “NCIM 1196” for “NCIM 902”, read-out: DIZ; summary of the method: as §2
Aspergillus niger [12] = experiment: Antimicrobial activity against Aspergillus niger NCIM 902 at 1000 ug/disk after 72 hrs by disk diffusion method; format: functional; conditions: NCIM 1196, 72 h, in the assay text read “NCIM 1196” for “NCIM 902”, read-out: DIZ; summary of the method: as §2
Staphylococcus [13] = experiment: Antimicrobial activity against Staphylococcus albus NCIM 2178 after 24 hrs by serial dilution method; format: functional; conditions: NCIM 2178, 24 h
Proteus vulgaris = experiment: Antimicrobial activity against Proteus vulgaris NCIM 2027 after 24 hrs by serial dilution method; format: functional; conditions: NCIM 2027, 24 h; summary of the method: as §4
Aspergillus niger [14] = experiment: Antimicrobial activity against Aspergillus niger NCIM 902 after 72 hrs by serial dilution method; format: functional; conditions: NCIM 1196, 72 h, in the assay text read “NCIM 1196” for “NCIM 902”; summary of the method: as §3
Lipomyces lipofer [15] = experiment: Antimicrobial activity against Lipomyces lipofer NCIM 3252 after 72 hrs by serial dilution method; format: functional; conditions: NCIM 3252, 72 h; summary of the method: as §3
Salmonella typhimurium [16] = experiment: Antimicrobial activity against Salmonella Typhimurium NCIM 2501 after 24 hrs by serial dilution method; format: functional, Salmonella enterica subsp. enterica serovar Typhimurium; conditions: Salmonella enterica, NCIM 2501, 24 h
Bacillus cereus = experiment: Antimicrobial activity against Bacillus cereus NCIM 2155 after 24 hrs by serial dilution method; format: functional; conditions: NCIM 2155, 24 h; summary of the method: as §4
Penicillium chrysogenum = experiment: Antimicrobial activity against Penicillium chrysogenum NCIM 707 after 72 hrs by serial dilution method; format: functional; conditions: NCIM 707, 72 h; summary of the method: as §3

Compound	zone of inhibition at 1000 µg/disc (Bacillus subtilis [1]) [mm]	diameter of the inhibition zone (DIZ) (Salmonella typhimurium [2])	diameter of the inhibition zone (DIZ) (Staphylococcus [3])	zone of inhibition at 1000 µg/disc (Aspergillus parasiticus) [mm]	diameter of the inhibition zone (DIZ) (Lipomyces lipofer [5])	MIC (Rhodotorula mucilaginosa) [µg/mL]	MIC (Aspergillus fumigatus [6]) [µg/mL]	MIC (Klebsiella aerogenes) [µg/mL]	MIC (Bacillus subtilis [7]) [µg/mL]	MIC (Aliivibrio fischeri) [µg/mL]	MIC [8] [µg/mL]	diameter of the inhibition zone (DIZ) (Aspergillus niger [9])	diameter of the inhibition zone (DIZ) (Aspergillus niger [10])	zone of inhibition at 500 µg/disc (Salmonella typhimurium [2]) [mm]	diameter of the inhibition zone (DIZ) (Aspergillus fumigatus [4])	zone of inhibition at 1000 µg/disc (Lipomyces lipofer [5]) [mm]	MIC (Lipomyces lipofer [15]) [µg/mL]	MIC (Salmonella typhimurium [16]) [µg/mL]	MIC (Bacillus cereus) [µg/mL]	also measured
O=C1CCCC2=C1C(c1cccc(Cl)c1)c1ccc3ccccc3c1N2 (centres undefined)	11	inactive	inactive	13	inactive	62.5 (≈ 174 µM)	31.2 (≈ 86.7 µM)	125 (≈ 347 µM)	31.2 (≈ 86.7 µM)	62.5 (≈ 174 µM)	125 (≈ 347 µM)	inactive	inactive	–	–	–	–	–	–	zone of inhibition at 500 µg/disc (Aspergillus fumigatus [4]; NCIM 902, 72 h, read-out: DIZ): 8 mm
O=C1CCCC2=C1C(c1cccc([N+](=O)[O-])c1)c1ccc3ccccc3c1N2 (centres undefined)	12	–	–	13	–	3.9 (≈ 10.5 µM)	125 (≈ 337 µM)	125 (≈ 337 µM)	31.2 (≈ 84.2 µM)	125 (≈ 337 µM)	125 (≈ 337 µM)	–	–	7	inactive	10	62.5 (≈ 169 µM)	62.5 (≈ 169 µM)	62.5 (≈ 169 µM)	zone of inhibition at 500 µg/disc (Staphylococcus [3]; NCIM 2178, 24 h, read-out: DIZ): 8 mm; zone of inhibition at 500 µg/disc (Aspergillus niger [11]): 7 mm; zone of inhibition at 1000 µg/disc (Aspergillus niger [12]): 7 mm; MIC (Staphylococcus [13]): 62.5 µg/mL (≈ 169 µM); MIC (Proteus vulgaris): 125 µg/mL (≈ 337 µM); MIC (Aspergillus niger [14]): 125 µg/mL (≈ 337 µM)
CC1(C)CC(=O)C2=C(C1)Nc1c(ccc3ccccc13)C2c1ccccc1 (centres undefined)	11	–	inactive	10	inactive	31.2 (≈ 88.3 µM)	62.5 (≈ 177 µM)	–	31.2 (≈ 88.3 µM)	125 (≈ 354 µM)	–	inactive	inactive	9	inactive	–	–	62.5 (≈ 177 µM)	31.2 (≈ 88.3 µM)	–
CC1(C)CC(=O)C2=C(C1)Nc1c(ccc3ccccc13)C2c1cccc(Cl)c1 (centres undefined)	9	–	inactive	12	–	62.5 (≈ 161 µM)	62.5 (≈ 161 µM)	125 (≈ 322 µM)	62.5 (≈ 161 µM)	125 (≈ 322 µM)	125 (≈ 322 µM)	inactive	inactive	8	inactive	8	125 (≈ 322 µM)	62.5 (≈ 161 µM)	62.5 (≈ 161 µM)	MIC (Penicillium chrysogenum): 62.5 µg/mL (≈ 161 µM)
O=C1CCCC2=C1C(c1ccccc1Cl)c1ccc3ccccc3c1N2 (centres undefined)	10	inactive	inactive	10	inactive	3.9 (≈ 10.8 µM)	62.5 (≈ 174 µM)	–	62.5 (≈ 174 µM)	125 (≈ 347 µM)	125 (≈ 347 µM)	inactive	inactive	–	inactive	–	–	–	–	–
